# From PubChem BioAssay
# The source made the active and inactive calls.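 How the source made its calls, unless noted: active means fluorescence slope higher than the sample average by over 3 SD (cut at about -0.22 in these data, passing the limit was not always enough); inactive means the rest.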
# Assays:
# [1] = inhibitors of TNFa-induced NFkB p65 translocation, primary screen, imaging, HUVEC, MLSMR starter and 10KST1 sets (AID 438;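 active means inhibition above 20% together with a positive visual image hit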;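 further: compound added about 3h40 before a 20 min TNFalpha stimulation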;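 on inhibition: signal is the nuclear over cytoplasmic p65 intensity ratio per well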); conditions: HUVEC TNFa-induced p65 nuclear translocation; cell count: measured here: nuclei count (cytotoxicity indicator), at 2.08 µM; inhibition: at 2 µM, stronger effect = higher value, 0% TNFa-plus-vehicle, 100% no-TNFa wells
# [2] = reduction of polyQ htt aggregates in cells – imaging, exon1htt(103Q)mCFP cells, high-content imaging, primary screen (AID 483;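 active means visual image review flags a hit and inhibition of aggregation exceeds 20%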;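 further: compound exposure lasted 3 days before fixation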;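 on nuclei count: percent of the per-plate median nuclei count of sample wells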); conditions: exon1htt(103Q)mCFP cell line, aggregate imaging, at 2 µM; inhibition of aggregation: stronger effect = higher value; nuclei count: measured here: cell count, toxicity
# [3] = endothelial E-selectin expression blockers – imaging, HUVEC, immunofluorescence, MLSMR starter and 10KST1 sets, primary screen (AID 487;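 active means visually confirmed hit in the image check and inhibition above 20%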;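 on inhibition: signal is fraction of cell area covered by stained E-selectin grains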;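 on nuclei count: 100% = median nuclei count of all wells on the same plate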); conditions: HUVEC TNFalpha-induced E-selectin immunofluorescence imaging, at 2 µM; inhibition: stronger effect = higher value; nuclei count: measured here: cell number, toxicity
# [4] = target: Voltage-gated potassium channel subunit beta-2 (Rattus norvegicus) (UniProt P62483); test: inhibitors of rat Kvbeta2 reductase activity – biochemical, NADPH fluorescence, primary screen (AID 622); conditions: recombinant KvBeta, 4-cyanobenzaldehyde reduction, at 10 µM, stronger effect = higher value;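 further: slope of raw intensity against log time taken from 70 to 1610 s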
# Chain of Voltage-gated potassium channel subunit beta-2 (Rattus norvegicus) (P62483 whole entry, looked up): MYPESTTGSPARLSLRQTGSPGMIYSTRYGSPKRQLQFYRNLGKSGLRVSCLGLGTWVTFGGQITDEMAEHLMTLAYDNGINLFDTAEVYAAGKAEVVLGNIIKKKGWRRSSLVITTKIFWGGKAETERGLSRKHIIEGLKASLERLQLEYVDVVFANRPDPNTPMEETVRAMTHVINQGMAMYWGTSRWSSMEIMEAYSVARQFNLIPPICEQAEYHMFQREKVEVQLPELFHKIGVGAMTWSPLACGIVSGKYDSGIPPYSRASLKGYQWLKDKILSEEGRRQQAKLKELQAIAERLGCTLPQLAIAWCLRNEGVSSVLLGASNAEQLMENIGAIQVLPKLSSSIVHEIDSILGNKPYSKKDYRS
# [5] = target: Voltage-gated potassium channel subunit beta-2 (Rattus norvegicus) (UniProt P62483); test: enhancers of rat Kvbeta2 NADPH turnover – biochemical, NADPH fluorescence, primary screen (AID 623;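 active means NADPH fluorescence slope more negative than the mean of all samples by about 3 SD, 99.7% confidence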;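 further: fluorescence intensity change per second fitted from 20 to 320 s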); conditions: Recombinant KvBeta, NADPH fluorescence decrease slope, 10 min; at 10 µM; stronger effect = lower value
# [6] = target: Muscarinic acetylcholine receptor M4 (Homo sapiens) (UniProt P08173); test: M4-linked GIRK flux change, two-sided – cell-based, HEK293 M4/GIRK, thallium flux, BTC-AM, M4 allosteric agonist project, primary screen (AID 625;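 active means fluorescence slope after compound addition differing from the mean of all tested samples at 99.7% confidence, mostly higher but some lower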;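 further: thallium influx through GIRK channels coupled to M4 in HEK293 cells with BTC-AM dye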); conditions: at 10 µM, actives lie on both sides
# Chain of Muscarinic acetylcholine receptor M4 (Homo sapiens) (P08173 whole entry, looked up): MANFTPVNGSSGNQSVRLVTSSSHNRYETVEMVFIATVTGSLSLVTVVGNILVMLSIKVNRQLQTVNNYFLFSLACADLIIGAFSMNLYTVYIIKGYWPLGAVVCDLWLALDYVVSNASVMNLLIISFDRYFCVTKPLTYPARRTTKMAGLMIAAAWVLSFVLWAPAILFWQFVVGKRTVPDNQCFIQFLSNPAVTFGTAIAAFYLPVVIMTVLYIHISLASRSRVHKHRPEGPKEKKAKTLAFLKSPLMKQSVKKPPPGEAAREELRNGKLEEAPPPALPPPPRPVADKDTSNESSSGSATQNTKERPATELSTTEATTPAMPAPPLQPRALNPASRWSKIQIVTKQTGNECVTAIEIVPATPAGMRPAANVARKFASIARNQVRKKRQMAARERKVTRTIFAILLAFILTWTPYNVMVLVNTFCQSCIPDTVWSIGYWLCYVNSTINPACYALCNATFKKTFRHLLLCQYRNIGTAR
# How it was run: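 Material – HEK293 cells with M4 receptor and GIRK channels · Buffer or medium – pH 7.3 thallium assay buffer · Doses – one dose, 10 µM final · Timing – cells overnight at 37 °C, BTC-AM loading 1 h, reads 2 min total · Measured by – kinetic fluorescence with BTC-AM dye · Controls – carbachol and DMSO controls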
# [7] = blockers of RIG-like receptor reporter activation – cell-based, Sendai virus stimulus, luciferase, 10K MLSCN set, TLR/RLR signaling modifier project, primary screen (AID 602276;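 active means inhibition at or above 50% at 10 µM; inactive means inhibition below 50%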;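 further: firefly luciferase from ISG56 promoter only with Renilla not read in this screen; 0% = Sendai virus plus DMSO and 100% = medium plus DMSO without virus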); conditions: HEK293 RL24 IRF3 luciferase reporter, at 10 µM, stronger effect = higher value
# [8] = TLR3 IRF3 reporter activation blockers – cell-based, poly I:C stimulus, luciferase, 10K MLSCN set, primary screen (AID 602277;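 active means inhibition of the reporter signal at or above 50%; inactive means inhibition below 50%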); conditions: HEK293-TLR3 RL24 IRF3 luciferase reporter, at 10 µM, stronger effect = higher value
SMILES,cell count [1],inhibition [1],inhibition of aggregation [2],nuclei count [2] [%],inhibition [3],nuclei count [3] [%],fluorescence slope [4],NADPH fluorescence slope [5],fluorescence slope [6],inhibition [7],inhibition [8]
COc1ccccc1NC(=O)N1CCCC1C(=O)NC1CCCCC1 (centres undefined),582,0.4% (inactive),9% (inactive),92.5,-19.7% (inactive),121,-0.227 (inactive),-2.2e-05 (inactive),0.00721 (inactive),15.6% (inactive),11.1% (inactive)
COC(=O)C1(C)NC(c2ccco2)C2C(=O)N(c3ccc(C)cc3)C(=O)C21 (centres undefined),560,-17.5% (inactive),-8.7% (inactive),113,-40.3% (inactive),114,-0.318 (inactive),-3.5e-05 (inactive),0.00521 (inactive),14.7% (inactive),17.2% (inactive)
O=C(NCCN1CCOCC1)c1csc2c1CCCC2,643,-24.5% (inactive),22.6% (inactive),109,-109% (inactive),116,-0.257 (inactive),-1.1e-05 (inactive),0.0063 (inactive),12.1% (inactive),2.09% (inactive)
Cc1cc(OC(=O)N2CCOCC2)cc(C)c1Cl,309,-12.3% (inactive),-22.3% (inactive),114,-50% (inactive),130,-0.444 (inactive),5.1e-05 (inactive),0.00877 (inactive),-13.8% (inactive),99.2% (active)
CC(C)(C)C1=C[C@@H](CO)C[C@@H](CO)C1,734,-3.5% (inactive),-19.6% (inactive),103,-25.8% (inactive),138,-0.391 (inactive),-0.000123 (inactive),0.00843 (inactive),10.7% (inactive),23.8% (inactive)
CCOc1ccc(N(C)S(=O)(=O)c2ccc3[nH]cc(C(=O)NCC4CCCO4)c(=O)c3c2)cc1 (centres undefined),313,3.3% (inactive),-9.8% (inactive),67.5,4% (inactive),96.5,-0.567 (inactive),-4.5e-05 (inactive),0.00944 (inactive),1.36% (inactive),23% (inactive)
CCOc1ccccc1NC(=O)C1CCCN(C(=O)NCc2ccccc2)C1 (centres undefined),684,-7.7% (inactive),-15.4% (inactive),114,-96.5% (inactive),106,-0.448 (inactive),8e-05 (inactive),0.00645 (inactive),5.61% (inactive),-20.5% (inactive)
CN(c1ccccc1)S(=O)(=O)c1cc(C(=O)N2CCN(c3ccccn3)CC2)ccc1Cl,628,2.4% (inactive),-6.5% (inactive),134,-52.9% (inactive),108,-0.475 (inactive),-6e-05 (inactive),0.00416 (inactive),15.7% (inactive),13.1% (inactive)
COCCNC(=O)Cn1nc(C(F)(F)F)c(Br)c1C,376,1.1% (inactive),19.5% (inactive),65.4,0.5% (inactive),92,-0.548 (inactive),-4.9e-05 (inactive),0.00551 (inactive),3.89% (inactive),20.6% (inactive)
O=C(NCCCN1CCCC1=O)c1cncc(Br)c1,394,-5.8% (inactive),14.1% (inactive),91.8,54.5% (active),72.7,-0.418 (inactive),-9.4e-05 (inactive),0.00605 (inactive),13.1% (inactive),24.3% (inactive)
Cn1c(=O)c2c(nc(SCC(=O)O)n2Cc2cccc(C(F)(F)F)c2)n(C)c1=O,204,-0.8% (inactive),-19.7% (inactive),77.2,9.2% (inactive),74.6,-0.531 (inactive),6.2e-06 (inactive),0.0052 (inactive),15.4% (inactive),13.8% (inactive)
CC(=O)Nc1nc(C)c(-c2csc(Nc3ccc(O)cc3)n2)s1,547,1.5% (inactive),33.1% (inactive),99.7,-154% (inactive),164,-0.556 (inactive),-2.7e-05 (inactive),0.00314 (inactive),20.1% (inactive),9.01% (inactive)
Cc1cc(NC(=O)CSc2nnc(C3CC3)n2C)no1,296,1.1% (inactive),15.4% (inactive),96.8,-26.7% (inactive),93.5,-0.55 (inactive),-7.5e-05 (inactive),0.00523 (inactive),8.69% (inactive),16.1% (inactive)
COC(=O)c1ccc(COc2ncnc3c(Cl)cc(Cl)cc23)o1,406,-5% (inactive),25.5% (inactive),74.4,59.9% (inactive),78.8,-0.433 (inactive),-0.000426 (inactive),0.00494 (inactive),2.59% (inactive),1.58% (inactive)
